Consider 15 compounds from ChEMBL document CHEMBL3045343, “Nematicidal activity of 2-thiophenecarboxaldehyde and methylisothiocyanate from caper (Capparis spinosa) against Meloidogyne incognita” (J Agric Food Chem, 2012).

≈ marks a conversion by molar mass, not a printed value.

By EC50 is commonly meant the concentration needed to bring the measured effect to its halfway point. As a reminder, the mortality is the percentage killed. Lower therefore signals a weak lethal effect.

In test [1] the test system is Meloidogyne incognita. Briefly: Nematicidal activity against Meloidogyne incognita (root-knot nematode) juveniles J2 assessed as paralysis after 1 day. Conditions: 24 h. Format: functional, organism-based. A digest of the protocol: (§1)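 M. incognita (Italian population reared on tomato cv. Roma VF) J2 hatched from egg masses in distilled water at 25 ± 2 °C. Methanol stocks diluted with Tween 20 in water (final methanol ≤1% v/v). Working solution at double strength mixed 1:1 with a suspension of 25 J2 per well. Held covered, dark, 20 °C. Paralysis scored by inverted microscope. Corrected by Schneider-Orelli against water control. EC50 from log-logistic regression. Six replicates; four experiments.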

Test [2] relates to Meloidogyne incognita. Briefly: Nematicidal activity against Meloidogyne incognita (root-knot nematode) juveniles J2 assessed as paralysis after 1 hr. Format: functional, organism-based. A digest of the protocol: as §1
Test [3] has as its system Meloidogyne incognita. Description: Toxicity against Meloidogyne incognita (root-knot nematode) juveniles J2 at 100 mg/L after 24 hr. Format: functional. A digest of the protocol: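 J2 were immersed in 100 mg/L test solution in multiwell plates containing 25 J2 per well. Plates were held in the dark at 20 °C. Paralysis or death was scored by microscope after 24 h and corrected against the water control.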

On to `N#Cc1ccc(C=O)s1`, for which the concentration for a half-maximal effect (EC50) in test [1] and in test [2] was over 250 µg/mL in each case.

For the compound `O=Cc1ccc[nH]1`, the concentration for a half-maximal effect (EC50) is 392 µg/mL (≈ 4120 µM) in test [1] and over 1000 µg/mL in test [2].

Turning to `Cn1cccc1C=O`, the EC50 in test [1] and in test [2] was over 1000 µg/mL each time.

On to `N#Cc1c[nH]c2ccccc12`, for which the concentration giving a half-maximal response (EC50) is 68.9 µg/mL (≈ 485 µM) in test [1] and over 250 µg/mL in test [2].

Take `N#Cc1ccc(C#N)s1` [2,5-THIOPHENEDINITRILE]: the EC50 in test [1] and in test [2] was over 250 µg/mL each time.

`O=Cc1ccc(C=O)s1` [2,5-THIOPHENENEDICARBOXALDEHYDE]: the EC50 came out at 1.13 µg/mL (≈ 8.06 µM) in test [1] and 1.2 µg/mL (≈ 8.56 µM) in test [2].

Take `O=Cc1ccccn1` [2-PYRIDINECARBOXALDEHYDE]: the half-maximal effective concentration (EC50) in test [1] turned out to be 3.6 µg/mL (≈ 33.6 µM); in test [2] it was 25 µg/mL (≈ 233 µM). The compound further gave a mortality at 100 µg/mL in test [3] of 100%.

For the compound `O=C1CCCN1` [2-PYRROLIDONE], the half-maximal effective concentration (EC50) in test [1] and in test [2] was over 250 µg/mL throughout.

Take `N#Cc1cccs1` [2-THIOPHENECARBONITRILE]: the EC50 in test [1] and in test [2] was over 100 µg/mL each time.

For `O/N=C/c1cccs1` [2-THIOPHENECARBOXALDEHYDE OXIME], the 50% effective concentration (EC50) in test [1] and in test [2] was over 250 µg/mL each time.

On to `O=Cc1cccs1` [2-THIOPHENENECARBOXALDEHYDE], for which the figures for the 50% effective concentration (EC50) in test [1] and in test [2] were 14.1 µg/mL (≈ 126 µM) and 105 µg/mL (≈ 936 µM), respectively. For the same compound, the mortality at 100 µg/mL in test [3] came to 100%.

Take `O=Cc1c[nH]c2ccccc12` [3-FORMYLINDOLE]: the EC50 in test [1] is 301 µg/mL (≈ 2070 µM); in test [2], over 250 µg/mL.

On to `O=C1Nc2ccccc2C1=O` [ISATIN], for which the half-maximal effective concentration (EC50) in test [1] and in test [2] was over 250 µg/mL each time.

For `CN=C=S` [METHYLISOTHIOCYANATE], the EC50 in test [1] is 7.86 µg/mL (≈ 107 µM); in test [2], over 10 µg/mL.

Turning to `O=Cc1cccnc1` [NICOTINALDEHYDE], the EC50 in test [1] was over 10 µg/mL; in test [2], over 250 µg/mL.
